# This is one part of the list. Unmarked numbers belong to inactive results. Active and inactive are the calls of the source.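 The calls were made as follows: active = inhibition of pump activity above 50%; inactive = the rest.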
# Target: ATP-dependent translocase ABCB1 (Homo sapiens) (UniProt P08183)
# Experiment: ABCB1 efflux pump inhibitors, confirmation, cell-based, single point, ABCG2 counter-screen (AID 1451);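 also: 0% = DMSO and 100% = nicardipine full pump inhibition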
# Details: CCRF-Adr cells, JC-1 efflux, flow cytometry; at 6.6 µM; hits give high values
# In short: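 Assay system: ABCB1-expressing CCRF-Adr cells / Compound dosing: single test-compound dose, 6.6 µM final / Schedule: 10 min exposure, 25 °C / Technique: high-throughput flow cytometry, JC-1 green emission 530 ± 20 nm / Read-out basis: % pump inhibition from median JC-1 fluorescence, autofluorescence-corrected, scaled between controls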
# Chain of ATP-dependent translocase ABCB1 (Homo sapiens) (P08183 whole entry, looked up): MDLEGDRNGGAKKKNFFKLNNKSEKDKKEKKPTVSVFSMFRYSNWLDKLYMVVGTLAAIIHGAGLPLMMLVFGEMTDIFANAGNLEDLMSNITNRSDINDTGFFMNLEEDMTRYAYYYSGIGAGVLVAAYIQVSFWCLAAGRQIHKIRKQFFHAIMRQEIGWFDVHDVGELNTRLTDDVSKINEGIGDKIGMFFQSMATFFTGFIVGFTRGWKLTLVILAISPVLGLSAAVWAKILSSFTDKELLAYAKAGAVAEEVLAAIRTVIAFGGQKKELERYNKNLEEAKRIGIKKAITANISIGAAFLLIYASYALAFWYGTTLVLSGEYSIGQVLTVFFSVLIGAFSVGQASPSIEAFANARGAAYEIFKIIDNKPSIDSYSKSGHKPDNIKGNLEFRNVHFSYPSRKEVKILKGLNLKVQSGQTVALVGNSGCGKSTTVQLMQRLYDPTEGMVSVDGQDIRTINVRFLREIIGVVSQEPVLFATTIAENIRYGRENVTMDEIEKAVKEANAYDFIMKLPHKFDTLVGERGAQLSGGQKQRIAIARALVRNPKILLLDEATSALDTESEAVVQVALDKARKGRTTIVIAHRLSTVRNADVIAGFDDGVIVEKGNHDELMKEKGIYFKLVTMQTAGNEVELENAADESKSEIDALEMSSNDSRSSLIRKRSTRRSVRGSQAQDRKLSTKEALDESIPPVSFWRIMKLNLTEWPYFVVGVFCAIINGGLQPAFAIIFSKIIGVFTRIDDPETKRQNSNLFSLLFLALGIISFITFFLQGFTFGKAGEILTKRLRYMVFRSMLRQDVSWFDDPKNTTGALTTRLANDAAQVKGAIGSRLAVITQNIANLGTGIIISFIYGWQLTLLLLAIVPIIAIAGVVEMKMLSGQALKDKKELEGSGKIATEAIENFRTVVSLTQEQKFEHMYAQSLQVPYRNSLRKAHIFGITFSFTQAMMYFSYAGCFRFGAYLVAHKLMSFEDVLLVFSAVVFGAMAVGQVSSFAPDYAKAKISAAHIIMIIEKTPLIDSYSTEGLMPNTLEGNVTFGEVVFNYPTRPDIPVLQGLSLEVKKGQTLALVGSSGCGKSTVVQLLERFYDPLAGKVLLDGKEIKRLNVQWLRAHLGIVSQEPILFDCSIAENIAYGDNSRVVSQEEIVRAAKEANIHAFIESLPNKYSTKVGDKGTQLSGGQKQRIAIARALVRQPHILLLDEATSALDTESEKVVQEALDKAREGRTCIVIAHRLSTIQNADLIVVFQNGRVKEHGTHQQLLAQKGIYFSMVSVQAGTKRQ
row,SMILES,inhibition
1,COc1ccc(C)cc1NC(=O)C(Sc1ccccc1)c1ccccc1 (stereo not drawn),3.76%
2,C=CCn1c(SCCOc2ccc(OC)cc2)nnc1C(NC(=O)c1ccc(OC)cc1)C(C)C (stereo not drawn),23.6%
3,Cc1ccc(OCC(O)CN2CCN(CC(O)COc3ccc(C)cc3Cl)CC2)c(Cl)c1 (stereo not drawn),17.1%
4,Cc1ccc(-n2c(SCC(=O)Nc3ncc(Cl)cc3Cl)nc3ccccc32)cc1,41.2%
5,COc1cccc(NC(=O)c2ccc(Cn3cc([N+](=O)[O-])cn3)o2)c1,-0.63%
6,CCN1/C(=C/c2ccc3ccc(C)cc3[n+]2CC)Sc2ccccc21,-9.15%
7,C/C(=N\Nc1ncc(Cl)cc1Cl)c1ccc(S(=O)(=O)NCc2ccco2)cc1,1.61%
8,CCOC(=O)c1sc(NC(=O)CSc2nnc(-c3ccco3)o2)c(C(=O)OCC)c1C,15.2%
9,Cc1cccc2cc(CN(Cc3cccs3)C(c3nnnn3C3CCCC3)C(C)C)c(=O)[nH]c12 (stereo not drawn),61.6% (active)
10,COc1ccc(-n2c(C)cc(C(=O)COC(=O)c3cc(OC)c(OC)cc3NC(=O)c3cccs3)c2C)cc1,3%
11,O=C(Cc1c[nH]c2ccccc12)N/N=C/c1cccc(F)c1,-0.99%
12,Cc1c(CCOC(=O)CC23CC4CC(CC(C)(C4)C2)C3)sc[n+]1Cc1ccc([N+](=O)[O-])cc1,0.26%
13,CCOCC(=O)Nc1sc2c(c1C(=O)OCC)CCCC2,2.32%
